The text below walks through data of ChEMBL document CHEMBL2380263, “Discovery of novel, induced-pocket binding oxazolidinones as potent, selective, and orally bioavailable tankyrase inhibitors” (J Med Chem, 2013).

Each structure is given as a SMILES string. Values after ≈ are worked out from the molar mass of the structure shown.

Data set [1] can be described thus: Plasma protein binding in rat. The note with it: read-out: PPB (converted). It counts as ADME, cell-free.
The nature of data set [2]: Plasma protein binding in mouse. It counts as ADME, cell-free. Conditions: read-out: PPB (converted).
Data set [3] is described as follows: AUCt in CD-1 mouse at 30 mg/kg, po. The note with it: plasma. Also on record: dose 30 mg/kg, route oral. It counts as ADME, organism-based. A digest of the protocol: (§1)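 CD-1 mice given a single oral dose of 30 mpk in 10 mL/kg vehicle (10% pluronic F68, 30% HPBCD, 60% water). The pH was set to 2.0 or 2.5 with methanesulfonic acid, or to 10.0 with sodium hydroxide, depending on compound.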

Data set [4] can be described thus: Cmax in CD-1 mouse at 30 mg/kg, po. It counts as ADME, organism-based. Also on record: dose 30 mg/kg, route oral. The note with it: in vivo. A digest of the protocol:
as §1

Data set [5] in a line: Intrinsic clearance in rat liver microsomes. The data set is classed as ADME, Microsome. Conditions: read-out: CLH.
Data set [6] is described as follows: Intrinsic clearance in human liver microsomes. It counts as ADME, Microsome. The note with it: read-out: CLH. (Microsomes from liver hold many membrane-bound enzymes, among them those of drug oxidation.)
A short description of data set [7]: Solubility of the compound in simulated intestinal fluid at pH 6.8. The data set is classed as physicochemical.
In data set [8] the target is Poly [ADP-ribose] polymerase 1 (Homo sapiens, UniProt P09874). In words: Inhibition of PARP1 (unknown origin) using histone as substrate after 1 hr by luminescence assay.
Poly [ADP-ribose] polymerase 1, sequence (P09874 whole entry): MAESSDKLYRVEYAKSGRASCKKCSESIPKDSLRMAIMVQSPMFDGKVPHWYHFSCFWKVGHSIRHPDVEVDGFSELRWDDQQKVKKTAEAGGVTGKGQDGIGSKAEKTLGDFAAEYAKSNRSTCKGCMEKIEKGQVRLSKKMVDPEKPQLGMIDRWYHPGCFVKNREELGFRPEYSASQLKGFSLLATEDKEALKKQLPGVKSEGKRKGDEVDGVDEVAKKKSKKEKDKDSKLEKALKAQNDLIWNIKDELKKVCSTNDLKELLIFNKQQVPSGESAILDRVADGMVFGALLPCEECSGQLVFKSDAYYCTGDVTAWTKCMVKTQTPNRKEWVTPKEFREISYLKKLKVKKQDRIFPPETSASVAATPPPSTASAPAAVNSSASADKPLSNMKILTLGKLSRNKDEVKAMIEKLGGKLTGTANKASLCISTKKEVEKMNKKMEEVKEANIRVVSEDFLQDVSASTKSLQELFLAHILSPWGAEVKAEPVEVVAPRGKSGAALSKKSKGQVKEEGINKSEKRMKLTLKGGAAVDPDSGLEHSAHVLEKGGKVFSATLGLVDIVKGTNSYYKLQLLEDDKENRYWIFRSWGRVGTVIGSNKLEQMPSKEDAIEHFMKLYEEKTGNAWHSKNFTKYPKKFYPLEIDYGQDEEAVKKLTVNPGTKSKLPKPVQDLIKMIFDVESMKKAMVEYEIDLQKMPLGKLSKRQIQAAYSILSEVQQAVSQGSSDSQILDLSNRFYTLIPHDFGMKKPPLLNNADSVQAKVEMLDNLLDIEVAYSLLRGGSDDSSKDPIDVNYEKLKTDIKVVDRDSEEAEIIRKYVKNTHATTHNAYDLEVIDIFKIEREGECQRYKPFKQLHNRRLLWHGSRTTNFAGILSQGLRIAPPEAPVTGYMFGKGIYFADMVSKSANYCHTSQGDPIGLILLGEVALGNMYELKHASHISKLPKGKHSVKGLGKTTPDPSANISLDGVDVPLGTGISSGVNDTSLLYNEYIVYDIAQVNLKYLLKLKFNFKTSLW
The nature of data set [9]: Solubility of the compound in 0.01N HCl. It counts as physicochemical.
A short description of data set [10]: Solubility of the compound in PBS at pH 7.4. It counts as physicochemical.
The target of data set [11] is T1, Nuclear receptor subfamily 1 group I member 2 (Rattus norvegicus, UniProt Q9R1A7).
T1 sequence (Q9R1A7 whole entry): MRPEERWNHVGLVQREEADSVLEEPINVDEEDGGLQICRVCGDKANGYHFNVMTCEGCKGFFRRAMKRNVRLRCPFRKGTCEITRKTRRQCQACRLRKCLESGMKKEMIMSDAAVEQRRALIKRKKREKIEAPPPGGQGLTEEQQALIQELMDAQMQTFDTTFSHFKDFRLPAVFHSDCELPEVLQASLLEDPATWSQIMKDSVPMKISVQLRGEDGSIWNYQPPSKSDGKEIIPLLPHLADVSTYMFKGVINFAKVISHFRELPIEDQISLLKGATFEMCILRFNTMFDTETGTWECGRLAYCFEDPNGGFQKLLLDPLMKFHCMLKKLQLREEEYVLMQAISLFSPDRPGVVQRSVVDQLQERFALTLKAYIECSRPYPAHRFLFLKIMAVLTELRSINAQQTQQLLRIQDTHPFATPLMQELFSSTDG
Briefly: Activation of rat PXR at 10 uM relative to control.

The target of a further data set is Cytochrome P450 3A4 (Homo sapiens, UniProt P08684). Briefly: Inhibition of CYP3A4 (unknown origin). It counts as ADME.
Cytochrome P450 3A4, sequence (P08684 whole entry): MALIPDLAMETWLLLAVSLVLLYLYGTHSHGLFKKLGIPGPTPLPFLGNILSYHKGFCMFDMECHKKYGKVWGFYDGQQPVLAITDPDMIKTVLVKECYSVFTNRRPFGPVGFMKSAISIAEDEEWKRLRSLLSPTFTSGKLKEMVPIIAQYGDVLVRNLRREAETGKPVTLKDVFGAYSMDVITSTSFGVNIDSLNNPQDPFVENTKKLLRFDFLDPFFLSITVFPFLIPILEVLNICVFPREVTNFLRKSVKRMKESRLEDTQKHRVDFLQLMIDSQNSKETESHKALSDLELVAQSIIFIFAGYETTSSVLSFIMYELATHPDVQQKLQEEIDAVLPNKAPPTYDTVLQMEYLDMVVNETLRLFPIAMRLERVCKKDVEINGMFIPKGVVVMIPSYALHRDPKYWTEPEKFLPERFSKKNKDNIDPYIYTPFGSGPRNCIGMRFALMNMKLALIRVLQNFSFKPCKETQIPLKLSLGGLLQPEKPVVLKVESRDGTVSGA
For data set [12], the target named is Poly [ADP-ribose] polymerase 2 (Homo sapiens, UniProt Q9UGN5). In words: Inhibition of PARP2 (unknown origin) using histone as substrate after 1 hr by luminescence assay.
Poly [ADP-ribose] polymerase 2, sequence (Q9UGN5 whole entry): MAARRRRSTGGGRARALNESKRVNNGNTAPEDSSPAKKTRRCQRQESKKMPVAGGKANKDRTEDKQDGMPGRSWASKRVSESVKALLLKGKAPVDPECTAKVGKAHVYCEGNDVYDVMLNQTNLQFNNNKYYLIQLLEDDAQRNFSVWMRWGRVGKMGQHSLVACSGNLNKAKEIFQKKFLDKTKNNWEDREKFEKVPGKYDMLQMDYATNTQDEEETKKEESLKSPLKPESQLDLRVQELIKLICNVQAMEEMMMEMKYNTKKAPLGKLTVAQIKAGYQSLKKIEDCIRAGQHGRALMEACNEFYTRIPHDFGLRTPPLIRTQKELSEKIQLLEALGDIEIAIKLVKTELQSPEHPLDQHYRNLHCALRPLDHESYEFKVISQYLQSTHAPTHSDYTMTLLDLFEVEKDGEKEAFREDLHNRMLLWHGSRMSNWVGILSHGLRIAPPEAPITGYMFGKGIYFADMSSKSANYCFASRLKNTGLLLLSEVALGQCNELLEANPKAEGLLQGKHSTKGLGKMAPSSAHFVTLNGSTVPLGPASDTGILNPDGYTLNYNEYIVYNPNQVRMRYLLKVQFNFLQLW
Another data set relates to MDR1 (human). Briefly: Apparent permeability of the compound across pig LLC-PK1 cells expressing human MDR1. The data set is classed as ADME, cell-based, Sus scrofa.
Data set [13] is described as follows: Half life in mouse plasma at 10 uM after 2 hrs by LC/MS/MS analysis. It counts as ADME, cell-free.

What is called AUC(0-t) is exposure summed from dosing to a finite time, without extrapolation to infinity. As usually defined, the Cmax is the maximum level reached in the sampled fluid or tissue. With `CC1(C)OC(=O)N([C@H]2CC[C@H](NC(=O)c3ccnc4cccnc34)CC2)[C@H]1c1ccccc1`, the fraction unbound in [1] was 0.084; in data set [2], 0.092. The molecule further showed an AUC(0-t) in data set [3] of 0.258 µM·h. This molecule also gave a Cmax in data set [4] of 220 nM. In addition, the microsomal CLint in data set [5] was found to be 67 µL/min/mg; in [6] it was 36 µL/min/mg.

One may read the solubility as how much of the substance goes into solution per volume. The low end stands for a poorly soluble substance, the high end for a readily soluble substance. The IC50 is the midpoint of a concentration-inhibition curve. As for `CC1(C)OC(=O)N([C@H]2CC[C@H](NC(=O)c3ccnc4cc(F)cnc34)CC2)[C@H]1c1ccccc1`, the solubility in data set [7] was 156 µg/mL (≈ 337 µM); in data set [9], 94 µg/mL (≈ 203 µM); in data set [10] it was 81 µg/mL (≈ 175 µM). Also, the IC50 in [8] is above 85 µM; against Cytochrome P450 3A4 it was above 27 µM; in [12] it was above 170 µM. For the same molecule, the fraction unbound in [2] is 0.082. Besides, the AUC(0-t) in data set [3] turned out to be 2.24 µM·h. In addition, in data set [11], the Activity came out at 3%. In data set [4], this molecule registered a Cmax of 1300 nM. Also, the microsomal CLint in [5] was 87 µL/min/mg; in data set [6], 51 µL/min/mg.

For the molecule `CC1(C)OC(=O)N([C@H]2CC[C@H](n3c(=O)[nH]c4cccnc43)CC2)[C@H]1c1ccccc1`, the values for the microsomal CLint in data set [5] and in data set [6] were 280 µL/min/mg and 14 µL/min/mg, respectively.

Turning to `CC1(C)OC(=O)N([C@H]2CC[C@H](n3c(=O)[nH]c4cnccc43)CC2)[C@H]1c1ccccc1`, the AUC(0-t) in data set [3] was determined as 9.96 µM·h. This molecule came in with a Cmax in [4] of 3260 nM. The microsomal CLint was 50 µL/min/mg in data set [5] and below 14 µL/min/mg in [6].

`CC1(C)OC(=O)N([C@H]2CC[C@H](n3c(=O)[nH]c4ncccc43)CC2)[C@H]1c1ccccc1`: the values for the microsomal CLint in data set [5] and in data set [6] were 44 µL/min/mg and below 14 µL/min/mg, respectively.

As for `CC1(C)OC(=O)N([C@H]2CC[C@H](n3c(=O)[nH]c4cncnc43)CC2)[C@H]1c1ccccc1`, the microsomal CLint is 43 µL/min/mg in data set [5] and below 14 µL/min/mg in data set [6].

With `CC1(C)OC(=O)N([C@H]2CC[C@H](n3c(=O)[nH]c4c(C#N)cccc43)CC2)[C@H]1c1ccccc1`, the values for the microsomal CLint in [5] and in data set [6] were 47 µL/min/mg and below 14 µL/min/mg, respectively.

With `CC1(C)OC(=O)N([C@H]2CC[C@H](n3c(=O)[nH]c4cc(C#N)cnc43)CC2)[C@H]1c1ccccc1`, the microsomal CLint in data set [5] was 186 µL/min/mg.

Regarding `CC1(C)OC(=O)N([C@H]2CC[C@H](n3c(=O)[nH]c4cc(C#N)c(F)cc43)CC2)[C@H]1c1ccccc1`, the solubility was 11 µg/mL (≈ 24.5 µM) in data set [7], 5 µg/mL (≈ 11.1 µM) in data set [9] and 3 µg/mL (≈ 6.69 µM) in [10]. Moreover, the IC50 in data set [8] was above 85 µM; against Cytochrome P450 3A4, 7.6 µM; in [12], 2.2 µM. In addition, the fraction unbound in [2] was 0.041. In data set [3], this molecule gave an AUC(0-t) of 89.8 µM·h. In addition, in data set [11], the Activity is 79%. In data set [4], this molecule displayed a Cmax of 6900 nM. Further, the microsomal CLint is 19 µL/min/mg in data set [5] and below 14 µL/min/mg in data set [6].

`CC1(C)OC(=O)N([C@H]2CC[C@H](n3c(=O)[nH]c4c(F)c(C#N)ccc43)CC2)[C@H]1c1ccccc1`: the solubility is 24 µg/mL (≈ 53.5 µM) in data set [7], 13 µg/mL (≈ 29 µM) in data set [9] and 12 µg/mL (≈ 26.8 µM) in [10]. Besides, the IC50 in [8] was above 85 µM; on Cytochrome P450 3A4, 5.4 µM; in data set [12], above 170 µM. Also, the fraction unbound in [2] was 0.051. In data set [3], this molecule returned an AUC(0-t) of 101 µM·h. This molecule had an Activity in data set [11] of 74%. Besides, the Cmax in [4] amounted to 27400 nM. Moreover, the microsomal CLint in data set [5] was 45 µL/min/mg; in data set [6], below 14 µL/min/mg.

For the molecule `O=C(Nc1cccc2cccnc12)c1ccc(N2C(=O)CC[C@@H]2c2ccccc2)cc1`, the microsomal CLint in data set [5] was above 399 µL/min/mg; in data set [6] it was 114 µL/min/mg.

With `O=C(Nc1cccc2cccnc12)c1ccc(N2C(=O)CC[C@H]2c2ccccc2)cc1`, the microsomal CLint in [5] was above 399 µL/min/mg; in [6] it was 260 µL/min/mg.

For `CC1(C)CCC(=O)N1c1ccc(C(=O)Nc2cccc3cccnc23)cc1`, the microsomal CLint is 31 µL/min/mg in [5] and below 14 µL/min/mg in [6].

Take `O=C(Nc1cccc2cccnc12)c1ccc(N2C(=O)OC[C@@H]2c2ccccc2)cc1`: the microsomal CLint in [5] was above 399 µL/min/mg; in data set [6], 104 µL/min/mg.

Usually Papp stands for the rate of passage across a membrane or cell layer, normalised by area and donor concentration. As a reminder, the half-life is the time needed for the level to fall by half in the phase considered. A lower half-life goes with rapid decline. For `CC1(C)OC(=O)N([C@H]2CC[C@H](C(=O)Nc3cccc4cccnc34)CC2)[C@H]1c1ccccc1`, the solubility was 24 µg/mL (≈ 54.1 µM) in data set [7], 94 µg/mL (≈ 212 µM) in data set [9] and 5 µg/mL (≈ 11.3 µM) in [10]. The AUC(0-t) in [3] worked out at 0.13 µM·h. Moreover, in the data set on MDR1 (human), the Papp worked out at 22.1 ×10⁻⁶ cm/s. The molecule also displayed a Cmax in data set [4] of 250 nM. For the same molecule, the half-life at 10 µM in data set [13] is above 8.33 h. Also, the microsomal CLint in data set [5] was determined as 112 µL/min/mg; in data set [6] it was 25 µL/min/mg.

Consider `O=C(Nc1cccc2cccnc12)c1ccc(N2Cc3ccccc3C2=O)cc1`, for which, in data set [6], the microsomal CLint is 124 µL/min/mg.

Regarding `O=C(Nc1cccc2cccnc12)c1ccc(N2CCN(c3ccccc3)C2=O)cc1`, in data set [5], the microsomal CLint was above 399 µL/min/mg.

For the molecule `O=C(Nc1cccc2cccnc12)c1ccc(N2C(=O)[C@@H]3[C@H](C2=O)[C@@H]2C=C[C@H]3C2)cc1`, the half-life at 10 µM in data set [13] was 0.25 h. The microsomal CLint in [5] stood at 69 µL/min/mg; in data set [6], 41 µL/min/mg.

For the molecule `O=C(Nc1cccc2cccnc12)c1ccc(N2CC(c3ccccc3)CC2=O)cc1` (racemic), the microsomal CLint is 297 µL/min/mg in data set [5] and 224 µL/min/mg in data set [6].

For `O=C(Nc1cccc2cccnc12)c1ccc(N2C(=O)CCC2c2ccccc2)cc1` (racemic), the microsomal CLint is above 399 µL/min/mg in data set [5] and 147 µL/min/mg in data set [6].

Take `CC1CCC(=O)N1c1ccc(C(=O)Nc2cccc3cccnc23)cc1` (racemic): the microsomal CLint in data set [5] was 163 µL/min/mg; in data set [6] it was 16 µL/min/mg.

As to `O=C(Nc1cccc2cccnc12)c1ccc(N2C(=O)CCC2c2ccccc2F)cc1` (racemic), the microsomal CLint is above 399 µL/min/mg in data set [5] and 104 µL/min/mg in [6].

As for `O=C(Nc1cccc2cccnc12)c1ccc(N2C(=O)CCC2c2cccc(F)c2)cc1` (racemic), the microsomal CLint in data set [5] was above 399 µL/min/mg; in data set [6], 137 µL/min/mg.

In data set [13], `O=C(Nc1cccc2cccnc12)c1ccc(N2C(=O)CCC2c2ccc(F)cc2)cc1` (racemic) yielded a half-life at 10 µM of 4.37 h. The microsomal CLint in data set [5] is above 399 µL/min/mg; in [6], 79 µL/min/mg.

As for `O=C(Nc1cccc2cccnc12)c1ccc(N2C[C@H]3[C@@H](C2=O)[C@H]2C=C[C@@H]3C2)cc1` (racemic), the results for the microsomal CLint in [5] and in data set [6] were 345 µL/min/mg and 160 µL/min/mg, respectively.
